Measurements published in ChEMBL document CHEMBL4390648, “Chemical synthesis, crystal structure, versatile evaluation of their biological activities and molecular simulations of novel pyrithiobac derivatives” (Eur J Med Chem, 2019).
Values after ≈ are worked out from the molar mass of the structure shown.

Experiments:
Mythimna separata [1] = test: Insecticidal activity against Mythimna separata assessed as larval mortality at 10 mg/l by leaf-dip method; assay type: functional
Candida albicans [2] = test: Antifungal activity against Candida albicans isolate 17 grown in RPMI 1640 medium incubated for 24 hrs by microdilution method; assay type: functional; conditions: isolate 17, 24 h
In short: (§1)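 C. albicans standard strain SC5314 and clinical isolates g5 and 17# tested by broth microdilution in YNB or RPMI 1640 medium. Plates incubated at 35 °C for up to 72 h, with visual readings taken at 24 h. MIC taken as the lowest concentration preventing visible growth.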

Ceratobasidium cereale [3] = test: Antifungal activity against Rhizoctonia cerealis assessed as reduction in growth at 50 mg/l by mycelium growth rate method relative to control; assay type: functional
In short: (§2)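 Mycelium growth rate method against S. sclerotiorum, P. capsici, P. piricola, R. cerealis, W. anthracnose and R. bakanae. Each compound tested at 50 mg/L, with chlorothalonil and PTB as controls. Relative inhibitory ratio (%) calculated from mycelial growth.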

Candida albicans [4] = test: Antifungal activity against Candida albicans SC5314 grown in RPMI 1640 medium incubated for 24 hrs by microdilution method; assay type: functional; conditions: SC5314, 24 h; in short: as §1
Candida albicans [5] = test: Inhibition of Candida albicans AHAS catalytic subunit at 10 uM using pyruvate as substrate measured after 30 mins by colorimetric method relative to control
In short: (§3)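 Colorimetric assay in 50 mM potassium phosphate pH 7.0 with 50 mM pyruvate, 1 mM thiamine diphosphate, 10 mM MgCl2 and 10 μM FAD. Incubated 30 min at 37 °C for plant AHAS and 30 °C for fungal AHAS. Acetolactate formed was then quantified.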

Candida albicans [6] = test: Inhibition of Candida albicans AHAS catalytic subunit at 100 uM using pyruvate as substrate measured after 30 mins by colorimetric method relative to control; in short: as §3
Candida albicans [7] = test: Antifungal activity against Candida albicans isolate g5 grown in RPMI 1640 medium incubated for 24 hrs by microdilution method; assay type: functional; conditions: isolate g5, 24 h; in short: as §1
Candida albicans [8] = test: Antifungal activity against Candida albicans SC5314 grown in YNB medium incubated for 24 hrs by microdilution method; assay type: functional; conditions: SC5314, 24 h; in short: as §1
Candida albicans [9] = test: Antifungal activity against Candida albicans isolate 17 grown in YNB medium incubated for 24 hrs by microdilution method; assay type: functional; conditions: isolate 17, 24 h; in short: as §1
Candida albicans [10] = test: Antifungal activity against Candida albicans isolate g5 grown in YNB medium incubated for 24 hrs by microdilution method; assay type: functional; conditions: isolate g5, 24 h; in short: as §1
Arabidopsis thaliana [11] = test: Inhibition of Arabidopsis thaliana AHAS catalytic subunit using pyruvate as substrate at 100 uM measured after 30 mins by colorimetric method relative to control; in short: as §3
Arabidopsis thaliana [12] = test: Inhibition of Arabidopsis thaliana AHAS catalytic subunit using pyruvate as substrate at 10 uM measured after 30 mins by colorimetric method relative to control; in short: as §3
[13] = tested on: Brassica rapa subsp. oleifera; test: Herbicidal activity against Brassica campestris L assessed as inhibition of rape root growth at 100 mg/l root growth incubated for 48 hrs relative to control; assay type: functional
In short: (§4)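 Rape seeds soaked in distilled water for 4 h, then placed on filter paper wetted with inhibitor solution, 15 seeds per 6-cm dish. Germinated in the dark at 28 °C for 48 h. Mean length of 10 roots per plate measured.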

[14] = tested on: Brassica rapa subsp. oleifera; test: Herbicidal activity against Brassica campestris L assessed as inhibition of rape root growth at 10 mg/l root growth incubated for 48 hrs relative to control; assay type: functional; in short: as §4
[15] = tested on: Brassica rapa subsp. oleifera; test: Pre-emergence herbicidal activity against Brassica campestris assessed as reduction in growth at 300g/ha measured after 24 days green house pot method relative to control; assay type: functional; conditions: 576 h
Amaranthus retroflexus [16] = test: Pre-emergence herbicidal activity against Amaranthus retroflexus assessed as reduction in growth at 300g/ha measured after 24 days by green house pot method relative to control; assay type: functional; conditions: 576 h
Echinochloa crus-galli [17] = test: Pre-emergence herbicidal activity against Echinochloa crus-galli assessed as reduction in growth at 300g/ha measured after 24 days by green house pot method relative to control; assay type: functional; conditions: 576 h
Digitaria adscendens [18] = test: Pre-emergence herbicidal activity against Digitaria adscendens assessed as reduction in growth at 300g/ha measured after 24 days by green house pot method relative to control; assay type: functional; conditions: 576 h
[19] = tested on: Brassica rapa subsp. oleifera; test: Post-emergence herbicidal activity against Brassica campestris assessed as reduction in growth at 300g/ha measured after 24 days by green house pot method relative to control; assay type: functional; conditions: 576 h
Amaranthus retroflexus [20] = test: Post-emergence herbicidal activity against Amaranthus retroflexus assessed as reduction in growth at 300g/ha measured after 24 days by green house pot method relative to control; assay type: functional; conditions: 576 h
Echinochloa crus-galli [21] = test: Post-emergence herbicidal activity against Echinochloa crus-galli assessed as reduction in growth at 300g/ha measured after 24 days by green house pot method relative to control; assay type: functional; conditions: 576 h
Digitaria adscendens [22] = test: Post-emergence herbicidal activity against Digitaria adscendens assessed as reduction in growth at 300g/ha measured after 24 days by based green house pot method relative to control; assay type: functional; conditions: 576 h
Sclerotinia sclerotiorum = test: Antifungal activity against Sclerotinia sclerotiorum assessed as reduction in growth at 50 mg/l by mycelium growth rate method relative to control; assay type: functional; in short: as §2
Phytophthora capsici = test: Antifungal activity against Phytophthora capsici assessed as reduction in growth at 50 mg/l by mycelium growth rate method relative to control; assay type: functional; in short: as §2
[23] = tested on: Botryosphaeria berengeriana; test: Antifungal activity against Physalospora pyricola assessed as reduction in growth at 50 mg/l by mycelium growth rate method relative to control; assay type: functional; in short: as §2
Colletotrichum = test: Antifungal activity against Colletotrichum (W. anthracnose) assessed as reduction in growth at 50 mg/l by mycelium growth rate method relative to control; assay type: functional; in short: as §2
Fusarium fujikuroi = test: Antifungal activity against Gibberella fujikuroi assessed as reduction in growth at 50 mg/l by mycelium growth rate method relative to control; assay type: functional; in short: as §2
Mythimna separata [24] = test: Insecticidal activity against Mythimna separata assessed as larval mortality at 600 mg/l by leaf-dip method; assay type: functional
Tobacco mosaic virus [25] = test: Antiviral activity against Tobacco mosaic virus inoculated in Nicotiana tabacum leaves assessed as passivation by measuring local lesion numbers at 500 mg/l pre-incubated with virus for 30 mins followed by inoculation and measured up to 4 days; assay type: functional
In short: (§5)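 Passivation assay: TMV mixed with an equal volume of compound solution for 30 min, then rubbed onto the left half of N. tabacum L. leaves. The right half received virus mixed with solvent as control. Local lesions counted 3–4 days after inoculation. Compounds tested at 500 or 100 mg/L.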

Tobacco mosaic virus [26] = test: Antiviral activity against Tobacco mosaic virus inoculated in Nicotiana tabacum leaves assessed as passivation by measuring local lesion numbers at 100 mg/l pre-incubated with virus for 30 mins followed by inoculation and measured up to 4 days; assay type: functional; in short: as §5
[27] = tested on: Severe acute respiratory syndrome-related coronavirus; test: Inhibition of SARS coronavirus M protease using AVLQSGFRKK as substrate at 20 uM by FRET assay relative to control
In short: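 Purified SARS-CoV Mpro assayed by FRET. Protein, compound and substrate were preheated at 37 °C and oscillated. Fluorescence (ex 320/em 405 nm) was read every 5 s for 200 reads.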

Ceratobasidium cereale [28] = test: Antifungal activity against Rhizoctonia cerealis assessed as reduction in growth mycelium growth rate method relative to control; assay type: functional, organism-based
In short: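 EC50 against R. cerealis derived from mycelium growth-rate inhibition over a concentration series, using a probit fit: Probit = m(log10[I] − log10[EC50]) + 5.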

Compound: CNC(=O)c1cc(Cl)cc(C)c1NC(=O)c1cc(Br)nn1-c1ncccc1Cl [CHLORANTRANILIPROLE]
- mortality at 10 µg/mL (Mythimna separata [1]): 100%

Compound: COc1cc(OC)nc(Sc2ccc(Br)cc2C(=O)O)n1
- MIC (Candida albicans [2]): > 100 µg/mL
- inhibition at 50 µg/mL (Ceratobasidium cereale [3]): 72.6%
- MIC (Candida albicans [4]): > 100 µg/mL
- inhibition (Candida albicans [5]): 50.5%
- inhibition (Candida albicans [6]): 97%
- MIC (Candida albicans [7]): > 100 µg/mL
- MIC (Candida albicans [8]): > 100 µg/mL
- MIC (Candida albicans [9]): > 100 µg/mL
- MIC (Candida albicans [10]): > 100 µg/mL
- inhibition (Arabidopsis thaliana [11]): 100%
- inhibition (Arabidopsis thaliana [12]): 61%
- inhibition (INH) [13]: 93.6%
- inhibition (INH) [14]: 80.7%
- inhibition at 300 g/ha [15]: 89.9%
- inhibition at 300 g/ha (Amaranthus retroflexus [16]): 93.8%
- inhibition at 300 g/ha (Echinochloa crus-galli [17]): 0%
- inhibition at 300 g/ha (Digitaria adscendens [18]): 27%
- inhibition at 300 g/ha [19]: 80.2%
- inhibition at 300 g/ha (Amaranthus retroflexus [20]): 58.7%
- inhibition at 300 g/ha (Echinochloa crus-galli [21]): 72.3%
- inhibition at 300 g/ha (Digitaria adscendens [22]): 12.8%
- inhibition at 50 µg/mL (Sclerotinia sclerotiorum): 63.9%
- inhibition at 50 µg/mL (Phytophthora capsici): 33.3%
- inhibition at 50 µg/mL [23]: 37.5%
- inhibition at 50 µg/mL (Colletotrichum): 40.5%
- inhibition at 50 µg/mL (Fusarium fujikuroi): 27.3%
- mortality at 600 µg/mL (Mythimna separata [24]): 65%
- inhibition at 500 µg/mL (Tobacco mosaic virus [25]): 0%
- inhibition at 100 µg/mL (Tobacco mosaic virus [26]): 0%
- inhibition [27]: 0%

Compound: COc1cc(OC)nc(Sc2cccc(Cl)c2C(=O)O)n1 [PYRITHIOBAC]
- MIC (Candida albicans [2]): > 100 µg/mL
- inhibition at 50 µg/mL (Ceratobasidium cereale [3]): 86.9%
- MIC (Candida albicans [4]): > 100 µg/mL
- inhibition (Candida albicans [5]): 20%
- inhibition (Candida albicans [6]): 40%
- MIC (Candida albicans [7]): > 100 µg/mL
- MIC (Candida albicans [8]): > 100 µg/mL
- MIC (Candida albicans [9]): > 100 µg/mL
- MIC (Candida albicans [10]): > 100 µg/mL
- inhibition (Arabidopsis thaliana [11]): 100%
- inhibition (Arabidopsis thaliana [12]): 96%
- inhibition (INH) [13]: 97%
- inhibition (INH) [14]: 90.2%
- inhibition at 300 g/ha [15]: 95.2%
- inhibition at 300 g/ha (Amaranthus retroflexus [16]): 96.3%
- inhibition at 300 g/ha (Echinochloa crus-galli [17]): 63.4%
- inhibition at 300 g/ha (Digitaria adscendens [18]): 63.8%
- inhibition at 300 g/ha [19]: 92.3%
- inhibition at 300 g/ha (Amaranthus retroflexus [20]): 61.2%
- inhibition at 300 g/ha (Echinochloa crus-galli [21]): 59.5%
- inhibition at 300 g/ha (Digitaria adscendens [22]): 36.6%
- inhibition at 50 µg/mL (Sclerotinia sclerotiorum): 64.8%
- inhibition at 50 µg/mL (Phytophthora capsici): 44.7%
- inhibition at 50 µg/mL [23]: 60.3%
- inhibition at 50 µg/mL (Colletotrichum): 45.3%
- inhibition at 50 µg/mL (Fusarium fujikuroi): 12.6%
- EC50 (Ceratobasidium cereale [28]): 15.4 µg/mL (≈ 47.1 µM)
- inhibition [27]: 12.2%

Compound: COc1cc(OC)nc(Sc2ccc(F)cc2C(=O)O)n1
- MIC (Candida albicans [2]): 25 µg/mL (≈ 80.6 µM)
- MIC (Candida albicans [4]): 100 µg/mL (≈ 322 µM)
- inhibition (Candida albicans [5]): 73.7%
- inhibition (Candida albicans [6]): 97.7%
- MIC (Candida albicans [7]): 100 µg/mL (≈ 322 µM)
- MIC (Candida albicans [8]): 25 µg/mL (≈ 80.6 µM)
- MIC (Candida albicans [9]): 3.12 µg/mL (≈ 10.1 µM)
- MIC (Candida albicans [10]): 25 µg/mL (≈ 80.6 µM)
- inhibition (Arabidopsis thaliana [11]): 100%
- inhibition (Arabidopsis thaliana [12]): 70.1%
- inhibition (INH) [13]: 86%
- inhibition (INH) [14]: 72%
- inhibition at 300 g/ha [15]: 85.2%
- inhibition at 300 g/ha (Amaranthus retroflexus [16]): 61.1%
- inhibition at 300 g/ha (Echinochloa crus-galli [17]): 13.8%
- inhibition at 300 g/ha (Digitaria adscendens [18]): 0%
- inhibition at 300 g/ha [19]: 75.8%
- inhibition at 300 g/ha (Amaranthus retroflexus [20]): 50.6%
- inhibition at 300 g/ha (Echinochloa crus-galli [21]): 24.3%
- inhibition at 300 g/ha (Digitaria adscendens [22]): 33%
- inhibition at 500 µg/mL (Tobacco mosaic virus [25]): 47%
- inhibition at 100 µg/mL (Tobacco mosaic virus [26]): 11.4%
